High-throughput results as filed in PubChem BioAssay.
This is a sample that favours compounds with a hit; in the whole collection about 5.8% have one here.
KDM4C inh: KDM4C (human) demethylase inhibition; GST-KDM4C 2-372, H3K9me3 peptide, LANCE TR-FRET; AID 720574; inhibition, % at 12.5 µM; 96,000 compounds, 0.15% hits; Q9H3R0;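 active = mean replicate inhibition above about 25%, with at least 55% of replicates also reaching it, limit read from the data, passing the limit was not always enough; inconclusive = only one of those two conditions met; inactive = neither condition met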
Target sequence (Q9H3R0 2-372 limits assumed): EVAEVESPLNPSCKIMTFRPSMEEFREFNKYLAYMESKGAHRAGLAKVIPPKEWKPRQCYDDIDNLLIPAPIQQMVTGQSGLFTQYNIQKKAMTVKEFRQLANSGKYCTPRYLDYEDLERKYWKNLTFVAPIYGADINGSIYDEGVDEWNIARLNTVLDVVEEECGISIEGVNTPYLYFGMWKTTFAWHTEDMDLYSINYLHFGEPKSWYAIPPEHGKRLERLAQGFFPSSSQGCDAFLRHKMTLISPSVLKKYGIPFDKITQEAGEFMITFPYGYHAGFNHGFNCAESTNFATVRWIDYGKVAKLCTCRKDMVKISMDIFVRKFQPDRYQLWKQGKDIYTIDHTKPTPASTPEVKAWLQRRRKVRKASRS
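Test system – GST-tagged GASC-1 (JMJD2C) catalytic fragment, aa 2-372 · Medium – HEPES buffer, pH 7.5, plus ascorbate · Reagent – H3K9me3 peptide with Fe(II)/2OG · Compound – one test concentration per compound · Timing – 30 min reaction, 60 min detection, RT · Technique – TR-FRET with Eu antibody and ULight streptavidin, EDTA stop · Read-out basis – inhibition from TR-FRET ratio decrease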
Pf Dd2 inh: P. falciparum Dd2 growth inhibition. 94,000 compounds, 2.3% hits. AID 1159554. SYBR Green, 72 h; stronger effect = lower value. activity change, % at 10 µM; in the data active = activity change below about -80%; inconclusive = no clear call, values can overlap the other calls
T cruzi growth-1: blocks T. cruzi growth in NIH3T3 culture | T. cruzi beta-gal in NIH3T3, GalScreen luminescence, 90 h | 77,000 compounds, 5.9% hits | inhibition, % at 8.34 µM;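 active = mean inhibition above about 93%, with at least 55% of replicates each passing it, limit read from the data, passing the limit was not always enough; inconclusive = only one of those two conditions holds; inactive = neither condition holds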
IDH1 mut inh: blocks human IDH1 R132H reductase activity; diaphorase/resazurin fluorescence, 60 min; 70,000 compounds, 0.18% hits; AID 624101; inhibition, % at 10 µM; O75874; in the data active = inhibition above about 34%; inconclusive = no clear call, values can overlap the other calls; inactive = below about 11%;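 also: 0% = DMSO and 100% = no enzyme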
T cruzi growth-2: blocks T. cruzi growth in NIH3T3 host cells | 5,600 compounds, 72% hits | T. cruzi beta-gal in NIH3T3, GalScreen luminescence, 90 h | inhibition, % at 8.35 µM | shares compounds with T cruzi growth-1;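 active = mean replicate inhibition above about 95% and at least 55% of replicates individually reaching it, limit read from the data; inconclusive = only one of the two criteria is met; inactive = neither criterion is met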
T cruzi growth-3: blocks T. cruzi growth in NIH3T3 host cells; shares compounds with T cruzi growth-1; T. cruzi beta-gal in NIH3T3, GalScreen luminescence, 90 h; inhibition, % at 2.09 µM; 5,600 compounds, 21% hits; AID 651740;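 active = mean inhibition above about 95%, with at least 55% of replicates also reaching it, limit read from the data; inconclusive = meets just one of the two conditions; inactive = meets neither condition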;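 also: plate controls were neutral control median for no effect and positive control median for full effect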
NIH3T3 tox: cytotoxicity in mouse NIH/3T3 fibroblasts; shares compounds with T cruzi growth-1; NIH/3T3 viability, CellTiter-Glo ATP luminescence, 90 h; cytotoxicity (signal decrease), % at 8.35 µM; 5,600 compounds, 14% hits; AID 651742;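 active = mean signal decrease across replicates above about 35% based on untreated-well scatter, with enough replicates individually passing, limit read from the data; inconclusive = no rule stated though some were filed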;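 also: 0% = median of neutral control wells and 100% = median of positive control wells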
NIH3T3 tox 2: kills mouse NIH/3T3 fibroblasts; shares compounds with T cruzi growth-1; NIH/3T3 viability, CellTiter-Glo ATP luminescence, 90 h; inhibition, % at 24.9 µM; 5,600 compounds, 56% hits;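 active = mean loss of cell viability signal at or above a set limit, and enough replicates individually reaching it; inconclusive = meets only the mean limit or only the replicate share; inactive = meets neither condition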;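 also: 0% = median of neutral control wells and 100% = median of positive control wells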
* = called active by the depositor; ? = inconclusive; . = no result shown.

SMILES	KDM4C inh	Pf Dd2 inh	T cruzi growth-1	IDH1 mut inh	T cruzi growth-2	T cruzi growth-3	NIH3T3 tox	NIH3T3 tox 2
CC[C@@H]1/C=C\C=C\C[C@H](C)[C@@H](O)[C@](C)(O)C(=O)[C@H](C)[C@@H](O)[C@H](C)C(=O)[C@H](C)[C@@H](O)[C@H](C)/C=C/C(=O)O[C@H]2[C@@H](C)[C@@H](CC1)O[C@@]1(CC[C@@H](C)[C@@H](C[C@H](C)O)O1)[C@@H]2C	.	.	.	0	.	.	.	.
COc1ccc(C#Cc2ccc([C@@H]3[C@H](CO)N4CCCCN(C(=O)Cc5ccncc5)C[C@@H]34)cc2)cc1	0	-71	112*	.	103*	86	15	104*
COc1cccc(-c2ccc([C@H]3[C@@H](CO)N4CCCCN(C(=O)Cc5ccncc5)C[C@H]34)cc2)c1	-1	-39	107*	.	110*	61	20	48*
Cc1c(O)c(C(=O)O)c(O)c2c1[C@H](C)[C@@H](C)OC2=O	.	.	.	2	.	.	.	.
N#Cc1cccc(-c2ccc([C@H]3[C@H]4CN(C(=O)Cc5ccncc5)CCCCN4[C@H]3CO)cc2)c1	0	-8	105*	.	84	35	-3	47*
COc1ccc(C#Cc2ccc([C@H]3[C@H](CO)N4CCCCN(C(=O)Cc5ccncc5)C[C@@H]34)cc2)cc1	-2	-62	106*	.	108*	81	20	105*
O=C(Cc1ccccn1)N1CCCCN2[C@H](CO)[C@H](c3ccc(C#Cc4ccccc4)cc3)[C@H]2C1	-1	-41	105*	.	102*	62	52*	107*
O=C(Cc1ccccn1)N1CCCCN2[C@H](CO)[C@@H](c3ccc(C#Cc4ccccc4)cc3)[C@H]2C1	1	-34	106*	.	97*	41	41*	106*
O=C(Cc1ccccn1)N1CCCCN2[C@H](CO)[C@@H](c3ccc(C#Cc4ccccc4)cc3)[C@@H]2C1	0	-70	30	.	.	.	.	.
COc1cccc(-c2ccc([C@H]3[C@H](CO)N4CCCCN(C(=O)Cc5ccncc5)C[C@@H]34)cc2)c1	0	-40	73	.	.	.	.	.
O=C(Cc1ccncc1)N1CCCCN2[C@@H](CO)[C@@H](c3ccc(-c4ccncc4)cc3)[C@@H]2C1	0	5	85	.	.	.	.	.
COc1ccc(-c2ccc([C@H]3[C@@H](CO)N4CCCCN(C(=O)Cc5ccccc5)C[C@@H]34)cc2)cc1	0	-51	102*	.	107*	106*	19	?
O=C(Cn1cc(C(=O)c2ccccc2)c2ccccc21)NCC1CCCO1 (configuration not stated)	.	.	.	0	.	.	.	.
O=C(Cc1ccncc1)N1CCCCN2[C@@H](CO)[C@@H](c3ccc(C#CC4(O)CCCC4)cc3)[C@@H]2C1	0	-10	110*	.	26	-14	-17	-9
CN1Cc2c(ccc3c2OCO3)[C@@H]2[C@H]1c1cc3c(cc1C[C@@H]2O)OCO3	.	.	.	0	.	.	.	.
COc1ccc(-c2ccc([C@H]3[C@H]4CN(C(=O)Cc5ccncc5)CCCCN4[C@H]3CO)cc2)cc1	-1	-4	70	.	.	.	.	.
C=CC1CN2CCC1CC2C(OC(=O)c1ccco1)c1ccnc2ccccc12 (configuration not stated)	.	.	.	4	.	.	.	.
C=CCN1CCC23c4c5ccc(O)c4OC2/C(=N\NC(=O)c2ccccc2)CCC3(O)C1C5 (configuration not stated)	.	.	.	-3	.	.	.	.
COc1cccc(-c2ccc([C@@H]3[C@H](CO)N4CCCCN(C(=O)Cc5ccncc5)C[C@@H]34)cc2)c1	-1	-44	?	.	83	18	9	35*
O=C(Cc1ccccc1)N1CCCCN2[C@H](CO)[C@H](c3ccc(C#CC4(O)CCCC4)cc3)[C@@H]2C1	-1	2	103*	.	76	39	11	15
COc1cccc(-c2ccc([C@H]3[C@@H](CO)N4CCCCN(C(=O)Cc5ccncc5)C[C@@H]34)cc2)c1	0	-51	111*	.	110*	49	12	24
O=C(Cc1ccccn1)N1CCCCN2[C@@H](CO)[C@H](c3ccc(-c4ccccc4)cc3)[C@@H]2C1	-1	-13	105*	.	?	75	17	23
COc1cccc(-c2ccc([C@@H]3[C@@H](CO)N4CCCCN(C(=O)Cc5ccncc5)C[C@H]34)cc2)c1	0	-31	114*	.	102*	38	25	38*
O=C(Cc1ccccc1)N1CCCCN2[C@H](C1)[C@@H](c1ccc(C#CC3(O)CCCC3)cc1)[C@@H]2CO	0	-19	15	.	.	.	.	.
CCCC(C)n1[nH]c(=O)c2c1NC(=O)CSC2c1cccc([N+](=O)[O-])c1 (configuration not stated)	.	.	.	0	.	.	.	.
SMILES	KDM4C inh	Pf Dd2 inh	T cruzi growth-1	IDH1 mut inh	T cruzi growth-2	T cruzi growth-3	NIH3T3 tox	NIH3T3 tox 2
O=C(Cc1ccccc1)N1CCCCN2[C@@H](CO)[C@H](c3ccc(C#CC4(O)CCCC4)cc3)[C@@H]2C1	0	-28	109*	.	102*	28	11	33*
C[C@H]1CN([C@@H](C)CO)C(=O)CCCn2cc(nn2)CO[C@H]1CN(C)C(=O)Oc1cccc2ccccc12	0	-15	117*	0	52	13	11	24
O=C(Cc1ccccc1)N1CCCCN2[C@@H](CO)[C@@H](c3ccc(C#CC4(O)CCCC4)cc3)[C@@H]2C1	0	-28	94	.	.	.	.	.
N#Cc1ccc(-c2ccc([C@@H]3[C@H](CO)N4CCCCN(C(=O)Cc5ccccc5)C[C@@H]34)cc2)cc1	0	-26	92	.	.	.	.	.
O=C(Cc1ccccn1)N1CCCCN2[C@H](CO)[C@H](c3ccc(-c4ccccc4)cc3)[C@@H]2C1	-1	8	?	.	103*	44	4	0
COc1ccc(-c2ccc([C@@H]3[C@H](CO)N4CCCCN(C(=O)Cc5ccccc5)C[C@@H]34)cc2)cc1	-2	-30	99*	.	104*	78	26	106*
O=C(Cc1ccccn1)N1CCCCN2[C@H](CO)[C@@H](c3ccc(-c4ccccc4)cc3)[C@H]2C1	0	24	-14	.	.	.	.	.
COc1cccc(-c2ccc([C@@H]3[C@@H](CO)N4CCCCN(C(=O)Cc5ccncc5)C[C@@H]34)cc2)c1	0	-52	63	.	.	.	.	.
O=C(Cc1ccccn1)N1CCCCN2[C@@H](CO)[C@H](c3ccc(C#Cc4ccccc4)cc3)[C@@H]2C1	-2	-20	114*	.	109*	53	39*	105*
